Here are results for ten compounds from PubChem BioAssay.

The term inhibition denotes the relative decrease from the control value, in per cent.

The structures appear in SMILES notation. The source made the active and inactive calls.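 The calls were made as follows, unless noted: active = fluorescence slope after compound addition differing from the mean of all screened samples at 99.7% confidence, in either direction; inactive = the rest.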

The nature of assay [1]: inhibitors of TNFa-induced NFkB p65 translocation, primary screen, imaging, HUVEC, MLSMR starter and 10KST1 sets (AID 438;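 active = inhibition above 20% together with a positive visual image hit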;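 also: compound added about 3h40 before a 20 min TNFalpha stimulation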;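 as to inhibition: signal is the nuclear over cytoplasmic p65 intensity ratio per well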). As to conditions: HUVEC TNFa-induced p65 nuclear translocation; cell count: measured here: nuclei count (cytotoxicity indicator), at 2.08 µM; inhibition: at 2 µM, stronger effect = higher value, 0% TNFa-plus-vehicle, 100% no-TNFa wells.
Assay [2] is described as follows: inhibitors of mutant huntingtin aggregation, primary screen, imaging, exon1htt(103Q)mCFP cells, high-content imaging (AID 483;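 active = visual image review flags a hit and inhibition of aggregation exceeds 20%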;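 also: compound exposure lasted 3 days before fixation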;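 as to nuclei count: percent of the per-plate median nuclei count of sample wells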). As to conditions: exon1htt(103Q)mCFP cell line, aggregate imaging, at 2 µM; inhibition of aggregation: stronger effect = higher value; nuclei count: measured here: cell count, toxicity.
Assay [3] is described as follows: inhibitors of E-selectin induction by TNFa, primary screen, imaging, HUVEC, immunofluorescence, MLSMR starter and 10KST1 sets (AID 487;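 active = visually confirmed hit in the image check and inhibition above 20%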;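 as to inhibition: signal is fraction of cell area covered by stained E-selectin grains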;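 as to nuclei count: 100% = median nuclei count of all wells on the same plate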). As to conditions: HUVEC TNFalpha-induced E-selectin immunofluorescence imaging, at 2 µM; inhibition: stronger effect = higher value; nuclei count: measured here: cell number, toxicity.
For assay [4], the target named is Voltage-gated potassium channel subunit beta-2 (Rattus norvegicus) (UniProt P62483). In words: KvBeta enzyme negative modulators, primary screen, biochemical, NADPH fluorescence (AID 622;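 active = fluorescence slope higher than the sample average by over 3 SD, cut at about -0.22 in these data, passing the limit was not always enough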;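 also: slope of raw intensity against log time taken from 70 to 1610 s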). As to conditions: recombinant KvBeta, 4-cyanobenzaldehyde reduction, at 10 µM, stronger effect = higher value.
Chain of Voltage-gated potassium channel subunit beta-2 (Rattus norvegicus) (P62483 whole entry, looked up): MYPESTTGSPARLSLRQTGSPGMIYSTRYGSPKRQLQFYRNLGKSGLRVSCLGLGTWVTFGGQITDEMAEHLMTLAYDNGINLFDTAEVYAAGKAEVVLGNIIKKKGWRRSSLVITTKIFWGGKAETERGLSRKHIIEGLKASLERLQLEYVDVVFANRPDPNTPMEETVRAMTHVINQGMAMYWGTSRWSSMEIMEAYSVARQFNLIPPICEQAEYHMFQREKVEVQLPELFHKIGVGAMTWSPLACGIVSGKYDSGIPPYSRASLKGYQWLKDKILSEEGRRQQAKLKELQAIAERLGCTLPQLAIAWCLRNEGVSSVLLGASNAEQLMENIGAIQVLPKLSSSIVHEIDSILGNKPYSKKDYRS
The target is the same in assay [5]. In words: KvBeta positive modulators, primary screen, biochemical, NADPH fluorescence (AID 623;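 active = NADPH fluorescence slope more negative than the mean of all samples by about 3 SD, 99.7% confidence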;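 also: fluorescence intensity change per second fitted from 20 to 320 s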). As to conditions: Recombinant KvBeta, NADPH fluorescence decrease slope, 10 min; at 10 µM; stronger effect = lower value.
For assay [6], the target named is Alpha-2C adrenergic receptor (Homo sapiens) (UniProt P18825). Kind of assay: modulators of alpha2C/GIRK thallium flux, primary screen, cell-based, HEK293 alpha2C/GIRK1/2 (AID 624).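 Also: slope of fluorescence ratio to pre-addition baseline per second over 15 to 24 s.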 To be noted: thallium flux BTC fluorescence, at 10 µM, actives lie on both sides.
Chain of Alpha-2C adrenergic receptor (Homo sapiens) (P18825 whole entry, looked up): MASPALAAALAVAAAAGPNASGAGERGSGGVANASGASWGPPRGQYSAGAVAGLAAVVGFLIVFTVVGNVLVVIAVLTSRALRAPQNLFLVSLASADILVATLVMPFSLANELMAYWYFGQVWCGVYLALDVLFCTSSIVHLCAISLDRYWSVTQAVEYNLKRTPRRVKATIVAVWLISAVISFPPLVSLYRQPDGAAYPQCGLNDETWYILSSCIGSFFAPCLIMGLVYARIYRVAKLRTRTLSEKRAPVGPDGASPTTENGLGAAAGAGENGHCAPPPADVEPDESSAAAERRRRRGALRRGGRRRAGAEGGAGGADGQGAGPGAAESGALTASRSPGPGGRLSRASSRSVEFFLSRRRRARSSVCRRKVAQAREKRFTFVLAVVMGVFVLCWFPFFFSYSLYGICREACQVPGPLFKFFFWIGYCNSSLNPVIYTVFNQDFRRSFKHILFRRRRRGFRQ
The nature of assay [7]: inhibitors of larval lipid processing in zebrafish, primary screen, whole organism, PED6 fluorescence, gall bladder and intestine (AID 686;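 active = a full or partial loss of lipid-probe fluorescence in the fish gall bladder, intestine or both, judged by eye; inactive = no fluorescence loss, or compound toxic to the fish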;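 also: larvae 5 to 7 days old with five fish per well; signal comes from phospholipase A2 cleavage of quenched PED6 carried via bile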). To be noted: Zebrafish larvae PED6 lipid processing, fluorescence scoring; screened at 20 µM (by protocol). The method, boiled down: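 system = live zebrafish larvae aged 5-7 days, whole organism | probe or stimulus = ingested quenched lipid PED6 at 100 nM | doses = 20 µM single dose | timing = overnight exposure | detection = fluorescence microscopy with visual scoring of gall bladder and intestine | read-out = visual per-well fluorescence inhibition score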

Assay [8] can be described thus: inhibitors of Sendai virus-induced IRF3 signaling, primary screen, TLR/RLR signaling modifier project, cell-based, Sendai virus stimulus, luciferase, 10K MLSCN set (AID 602276;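 active = inhibition at or above 50% at 10 µM; inactive = inhibition below 50%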;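 also: firefly luciferase from ISG56 promoter only with Renilla not read in this screen; 0% = Sendai virus plus DMSO and 100% = medium plus DMSO without virus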). To be noted: HEK293 RL24 IRF3 luciferase reporter, at 10 µM, stronger effect = higher value. A general note: A reporter such as luciferase makes a cellular process visible.
The nature of assay [9]: inhibitors of poly I:C-induced TLR3 signaling, primary screen, cell-based, poly I:C stimulus, luciferase, 10K MLSCN set (AID 602277;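 active = inhibition of the reporter signal at or above 50%; inactive = inhibition below 50%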). To be noted: HEK293-TLR3 RL24 IRF3 luciferase reporter, at 10 µM, stronger effect = higher value.

As to `CCN1CCN(c2nc3c(c(=O)n(C)c(=O)n3C)n2Cc2cccc3ccccc23)CC1`, the cell count in [1] was 471. Further, the inhibition was -6% (inactive) in assay [1], 35.5% (inactive) in assay [3], 12.4% (inactive) in [8] and 18.7% (inactive) in assay [9]. Moreover, the inhibition of aggregation in [2] was 14.8% (inactive). Further, the values for the nuclei count in assay [2] and in assay [3] were 85.1% and 80.6%, respectively. The fluorescence slope in assay [4] was -0.46 (inactive). The NADPH fluorescence slope in assay [5] is -5.6e-05 (inactive). Further, in assay [6], the slope was 0.00535 (inactive). Moreover, the result in assay [7] was inactive.

For the compound `CCc1ccc2[nH]c(=O)c(C(c3nnnn3CC3CCCO3)N3CCN4CCCC4C3)cc2c1` (stereo not given), in assay [1], the cell count was determined as 314. Also, the inhibition in [1] is 12.3% (inactive); in assay [3] it was 13.9% (inactive); in [8], 9.53% (inactive); in assay [9] it was 4.74% (inactive). In [2], the inhibition of aggregation is -16.9% (inactive). In addition, the nuclei count in assay [2] was 107%; in [3], 102%. Besides, the fluorescence slope in assay [4] is -0.382 (inactive). The NADPH fluorescence slope in assay [5] was -5.9e-05 (inactive). Also, the slope in [6] was 0.00534 (inactive). The outcome in assay [7] was inactive.

Turning to `COCCNC(=O)NC(=O)COC(=O)Cc1ccc2c(c1)OCCO2`, in assay [1], the cell count turned out to be 376. Also, the inhibition in assay [1] was 5.1% (inactive); in [3], -127% (inactive); in [8] it was 17% (inactive); in [9], 16.3% (inactive). Further, in assay [2], the inhibition of aggregation was -11.9% (inactive). For the same compound, the nuclei count in assay [2] amounted to 109%; in assay [3] it was 110%. Moreover, the fluorescence slope in assay [4] was -0.418 (inactive). For the same compound, in assay [5], the NADPH fluorescence slope was -6.4e-05 (inactive). Moreover, the slope in assay [6] is 0.00538 (inactive). Moreover, in assay [7], the compound was called inactive.

As for `O=C(O)CC(C(=O)Nc1cccc(C(F)(F)F)c1)C1CCCO1` (stereo not given), the cell count in [1] was 548. Besides, the inhibition in [1] is -10.1% (inactive); in assay [3] it was 2.3% (inactive); in assay [8] it was -2.64% (inactive); in [9], 7.18% (inactive). Besides, the inhibition of aggregation in [2] is 9.8% (inactive). For the same compound, the nuclei count amounted to 101% in assay [2] and 92.1% in [3]. Further, the fluorescence slope in assay [4] was -0.375 (inactive). Also, the NADPH fluorescence slope in assay [5] was -2.9e-05 (inactive). In assay [6], the slope was 0.00461 (inactive). For the same compound, the result in [7] was inactive.

For the compound `COc1cccc(Nc2nnc(SCC(=O)N3CC(C)OC(C)C3)s2)c1` (stereo not given), the cell count in assay [1] was determined as 448. Further, the inhibition is 4.8% (inactive) in assay [1], -19.6% (inactive) in [3], -1.41% (inactive) in assay [8] and -10% (inactive) in [9]. Further, in assay [2], the inhibition of aggregation was 14.5% (inactive). The figures for the nuclei count in [2] and in assay [3] were 73.5% and 117%, respectively. Further, the fluorescence slope in assay [4] was -0.409 (inactive). For the same compound, the NADPH fluorescence slope in [5] is -9.2e-05 (inactive). In assay [6], the slope was 0.00562 (inactive). The compound was called inactive in [7].

Consider `COc1ccc(OCCOC(=O)c2cccc(-n3cnnn3)c2)cc1`, for which the cell count in assay [1] was determined as 289. Also, the inhibition in [1] is 4.4% (inactive); in [3], -5.5% (inactive); in [8] it was -2.23% (inactive); in assay [9], -15.7% (inactive). Further, the inhibition of aggregation in [2] is 8.2% (inactive). For the same compound, the nuclei count is 92.8% in assay [2] and 112% in assay [3]. Further, the fluorescence slope in [4] was -0.462 (inactive). In addition, the NADPH fluorescence slope in [5] was -4.8e-05 (inactive). Besides, the slope in assay [6] was 0.00521 (inactive). In assay [7], the outcome was inactive.

In the case of `COc1ccc(-c2nsc(SCC(=O)Nc3cc(C)on3)n2)cc1`, the cell count in assay [1] amounted to 245. Also, the inhibition in assay [1] was -7% (inactive); in assay [3], 50.5% (inactive); in [8], 21.4% (inactive); in assay [9] it was 17.9% (inactive). In assay [2], the inhibition of aggregation was 14.4% (inactive). Also, the nuclei count in assay [2] is 84.3%; in assay [3], 64.4%. Also, the fluorescence slope in [4] is -0.396 (inactive). Also, in assay [5], the NADPH fluorescence slope was -2.2e-07 (inactive). The slope in assay [6] was 0.0058 (inactive). Moreover, the outcome in assay [7] was inactive.

Turning to `COCCNC(=S)c1ccc(OC)cc1`, in [1], the cell count is 318. For the same compound, the inhibition is 4.7% (inactive) in assay [1], -41.9% (inactive) in [3], 4.72% (inactive) in [8] and 4.95% (inactive) in [9]. In [2], the inhibition of aggregation was 1.2% (inactive). The figures for the nuclei count in assay [2] and in [3] were 121% and 123%, respectively. Further, in assay [4], the fluorescence slope is -0.362 (inactive). Moreover, in [5], the NADPH fluorescence slope was -7.4e-05 (inactive). Also, in [6], the slope is 0.00489 (inactive). Also, the compound was called inactive in [7].

For the compound `COc1ccc(N=C2C(=O)Nc3ccccc32)cc1`, the cell count in [1] turned out to be 617. For the same compound, the inhibition was 2.4% (inactive) in assay [1], -96.7% (inactive) in assay [3], 13% (inactive) in assay [8] and 28.1% (inactive) in assay [9]. Further, the inhibition of aggregation in [2] was -5% (inactive). Moreover, the values for the nuclei count in [2] and in assay [3] were 100% and 138%, respectively. Moreover, the fluorescence slope in assay [4] is -0.374 (inactive). Further, in assay [5], the NADPH fluorescence slope was -1.5e-06 (inactive). Further, the slope in assay [6] is 0.00431 (inactive). In addition, the call in assay [7] was inactive.

Take `CCOC(=O)CC(=O)CSc1nc(-c2cccnc2)ccc1C#N`: in assay [1], the cell count came out at 908. Moreover, the inhibition in [1] was 11.4% (inactive); in assay [3] it was -90.5% (inactive); in [8], -15.8% (inactive); in [9], -33.1% (inactive). Moreover, the inhibition of aggregation in [2] is -23.5% (inactive). Moreover, the nuclei count in assay [2] amounted to 87.2%; in assay [3], 128%. In [4], the fluorescence slope is -0.0463 (active). The NADPH fluorescence slope in [5] is -1.8e-05 (inactive). The slope in assay [6] was 0.013 (active). Besides, the call in assay [7] was inactive.
